The source made the active and inactive calls. No cut-off for these calls is given here.
Key:
[1] = biological target: T1, Cathepsin B (Homo sapiens, UniProt P07858); assay: Inhibition of cathepsin B in human MCF-10A neoT cells assessed as proteolysis of extracellular membrane by measuring decrease in intracellular degradation of DQ-collagen 4 at 50 uM incubated for 2 hrs followed by DQ-collagen addition measured for 2 hrs by propidium iodide staining based flow cytometry relative to control; assay type: cell-based
Summary of the method: (§1)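 MCF-10A neoT cells (6 × 10⁴) treated with compound or DMSO. Intracellular DQ-collagen IV degradation measured by flow cytometry, with unlabeled cells as background. Reduction expressed versus DMSO. Mean of n = 3, run in duplicate.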

[2] = tested on: U-87 MG; assay: Cytotoxicity against human U87MG cells assessed as decrease in cell viability after 72 hrs by MTS assay; assay type: cell-based; conditions: u-87mg atcc
[3] = tested on: MCF-10A-neoT; assay: Cytotoxicity against human MCF10AneoT cells assessed as decrease in cell viability after 72 hrs by MTS assay; assay type: cell-based
[4] = biological target: T1, Cathepsin B; assay: Mixed inhibition of recombinant human cathepsin B exopeptidase activity assessed as inhibitory constant for enzyme-inhibitor complex using Abz-Gly-Ile-Val-Arg-Ala-Lys(Dnp)-OH as substrate in presence of pH 5 acetate buffer by fluorescence assay
[5] = biological target: T1, Cathepsin B; assay: Mixed inhibition of recombinant human cathepsin B exopeptidase activity assessed as inhibitory constant for enzyme-substrate-inhibitor complex using Abz-Gly-Ile-Val-Arg-Ala-Lys(Dnp)-OH as substrate in presence of pH 5 acetate buffer by fluorescence assay
[6] = biological target: T1, Cathepsin B; assay: Competitive inhibition of recombinant human cathepsin B endopeptidase activity assessed as inhibitory constant for enzyme-inhibitor complex using Z-Arg-Arg-AMC as substrate in presence of pH 4.5 acetate buffer by fluorescence assay
Summary of the method: (§2)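 Recombinant cathepsin B endopeptidase activity assayed with the small substrate Z-Arg-Arg-AMC at pH 4.5. Acidic conditions chosen to shift the enzyme toward the closed (exopeptidase) conformation. Ki reported.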

[7] = biological target: T1, Cathepsin B; assay: Uncompetitive inhibition of recombinant human cathepsin B endopeptidase activity assessed as inhibitory constant for enzyme-substrate-inhibitor complex using Z-Arg-Arg-AMC as substrate in presence of pH 6 phosphate buffer by fluorescence assay
[8] = biological target: T1, Cathepsin B; assay: Inhibition of cathepsin B in human MCF-10A neoT cells assessed as proteolysis of extracellular membrane by measuring decrease in extracellular degradation of DQ-collagen 4 at 5 uM incubated for 6 hrs measured for 2 hrs by fluorescence based spectrofluorimetric assay relative to control; assay type: cell-based
Summary of the method: (§3)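 MCF-10A neoT cells (5 × 10⁴) incubated with DQ-collagen IV in the presence of compound or DMSO. Extracellular degradation product read by spectrofluorimetry. Mean of n = 3, six replicates per experiment.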

[9] = tested on: MCF-10A-neoT; assay: Antiinvasive activity against human MCF10AneoT cells at 5 uM incubated for 1 hr measured every 15 mins for 72 hrs by real time xCELLigence assay relative to control; assay type: functional
Summary of the method: (§4)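 MCF-10A neoT cells (3 × 10⁴) seeded on Matrigel-coated (1 mg/mL) upper compartments of CIM-plates. Compound or DMSO (0.05%) added to growth medium in both upper and lower compartments. Invasion followed by impedance (cell index) for 72 h. Slopes (1/h) between 4 and 14 h converted to percentage invasion versus DMSO. Means of n = 2, each run in triplicate.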

[10] = biological target: T2, Pro-cathepsin H (Homo sapiens, UniProt P09668); assay: Uncompetitive inhibition of human liver cathepsin H assessed as inhibitory constant for enzyme-substrate-inhibitor complex using R-AMC as substrate in presence of pH 6 phosphate buffer by fluorescence assay
T2 sequence (P09668 whole entry): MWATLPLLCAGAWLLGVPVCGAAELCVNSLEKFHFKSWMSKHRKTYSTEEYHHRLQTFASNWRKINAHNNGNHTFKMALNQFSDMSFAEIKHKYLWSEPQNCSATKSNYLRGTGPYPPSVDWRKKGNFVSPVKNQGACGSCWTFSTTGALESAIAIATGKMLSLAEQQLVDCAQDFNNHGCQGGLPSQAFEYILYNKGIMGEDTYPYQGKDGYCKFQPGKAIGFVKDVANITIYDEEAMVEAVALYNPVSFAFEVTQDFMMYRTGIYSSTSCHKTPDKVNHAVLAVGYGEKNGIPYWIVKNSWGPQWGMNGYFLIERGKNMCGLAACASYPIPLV

[11] = biological target: T3, Procathepsin L (Homo sapiens, UniProt P07711); assay: Non-competitive inhibition of recombinant human cathepsin L expressed in Escherichia coli assessed as inhibitory constant for enzyme-substrate-inhibitor complex using Z-FR-AMC as substrate in presence of pH 6 phosphate buffer by fluorescence assay
[12] = biological target: T3, Procathepsin L; assay: Non-competitive inhibition of recombinant human cathepsin L expressed in Escherichia coli assessed as inhibitory constant for enzyme-inhibitor complex using Z-FR-AMC as substrate in presence of pH 6 phosphate buffer by fluorescence assay
[13] = biological target: T2, Pro-cathepsin H; assay: Competitive inhibition of human liver cathepsin H assessed as inhibitory constant for enzyme-inhibitor complex using R-AMC as substrate in presence of pH 6 phosphate buffer by fluorescence assay
[14] = biological target: T1, Cathepsin B; assay: Inhibition of cathepsin B in human MCF-10A neoT cells assessed as proteolysis of extracellular membrane by measuring decrease in intracellular degradation of DQ-collagen 4 at 12.5 uM incubated for 2 hrs followed by DQ-collagen addition measured for 2 hrs by propidium iodide staining based flow cytometry relative to control; assay type: cell-based; summary of the method: as §1
[15] = biological target: T1, Cathepsin B; assay: Uncompetitive inhibition of recombinant human cathepsin B exopeptidase activity assessed as inhibitory constant for enzyme-substrate-inhibitor complex using Abz-Gly-Ile-Val-Arg-Ala-Lys(Dnp)-OH as substrate in presence of pH 5 acetate buffer by fluorescence assay
[16] = biological target: T3, Procathepsin L; assay: Competitive inhibition of recombinant human cathepsin L expressed in Escherichia coli assessed as inhibitory constant for enzyme-inhibitor complex using Z-FR-AMC as substrate in presence of pH 6 phosphate buffer by fluorescence assay
[17] = biological target: T1, Cathepsin B; assay: Inhibition of recombinant human cathepsin B endopeptidase activity assessed as inhibitory constant for enzyme-inhibitor complex using Z-Arg-Arg-AMC as substrate in presence of pH 6 phosphate buffer by fluorescence assay
[18] = biological target: T1, Cathepsin B; assay: Inhibition of cathepsin B in human MCF-10A neoT cells assessed as proteolysis of extracellular membrane by measuring decrease in extracellular degradation of DQ-collagen 4 at 1.25 uM incubated for 6 hrs measured for 2 hrs by fluorescence based spectrofluorimetric assay relative to control; assay type: cell-based; summary of the method: as §3
[19] = tested on: U-87 MG; assay: Growth inhibition of human U87MG tumor spheroids at 1.25 uM measured up to 3 days by light microscopy; assay type: functional, cell-based; conditions: U-87MG ATCC
Summary of the method: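 U-87 MG multicellular spheroids formed by hanging drop and implanted in Matrigel with compound. Spheroid dimensions measured for up to three days and volume calculated. Means of n = 2.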

[20] = tested on: MCF-10A-neoT; assay: Antiinvasive activity against human MCF10AneoT cells at 1.25 uM incubated for 1 hr measured every 15 mins for 72 hrs by real time xCELLigence assay relative to control; assay type: functional; summary of the method: as §4
[21] = tested on: MCF-10A-neoT; assay: Antiinvasive activity against human MCF10AneoT cells at 2.5 uM incubated for 1 hr measured every 15 mins for 72 hrs by real time xCELLigence assay relative to control; assay type: functional, cell-based; summary of the method: as §4
[22] = biological target: T2, Pro-cathepsin H; assay: Non-competitive inhibition of human liver cathepsin H assessed as inhibitory constant for enzyme-substrate-inhibitor complex using R-AMC as substrate in presence of pH 6 phosphate buffer by fluorescence assay
[23] = biological target: T1, Cathepsin B; assay: Mixed inhibition of recombinant human cathepsin B endopeptidase activity assessed as inhibitory constant for enzyme-substrate-inhibitor complex using Z-Arg-Arg-AMC as substrate in presence of pH 6 phosphate buffer by fluorescence assay
[24] = biological target: T2, Pro-cathepsin H; assay: Non-competitive inhibition of human liver cathepsin H assessed as inhibitory constant for enzyme-inhibitor complex using R-AMC as substrate in presence of pH 6 phosphate buffer by fluorescence assay
[25] = biological target: T1, Cathepsin B; assay: Inhibition of cathepsin B in human MCF-10A neoT cells assessed as proteolysis of extracellular membrane by measuring decrease in intracellular degradation of DQ-collagen 4 at 25 uM incubated for 2 hrs followed by DQ-collagen addition measured for 2 hrs by propidium iodide staining based flow cytometry relative to control; assay type: cell-based
Summary of the method: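 Intracellular DQ-collagen IV degradation in MCF-10A neoT cells (6 × 10⁴) treated with compound or DMSO, read by flow cytometry. Unlabeled cells served as background. Reduction in intracellular signal reported against DMSO as mean ± SEM, n = 3 experiments, each in duplicate.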

[26] = biological target: T1, Cathepsin B; assay: Mixed inhibition of recombinant human cathepsin B endopeptidase activity assessed as inhibitory constant for enzyme-inhibitor complex using Z-Arg-Arg-AMC as substrate in presence of pH 6 phosphate buffer by fluorescence assay
[27] = biological target: T1, Cathepsin B; assay: Inhibition of cathepsin B in human MCF-10A neoT cells assessed as proteolysis of extracellular membrane by measuring decrease in extracellular degradation of DQ-collagen 4 at 2.5 uM incubated for 6 hrs measured for 2 hrs by fluorescence based spectrofluorimetric assay; assay type: cell-based
Summary of the method: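 MCF-10A neoT cells (5 × 10⁴) exposed to compound or DMSO vehicle control with DQ-collagen IV. Fluorescence of the extracellular cleavage product measured by spectrofluorimetry. Mean ± SEM of n = 3 experiments, each in six replicates.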

[28] = biological target: T1, Cathepsin B; assay: Non-competitive inhibition of recombinant human cathepsin B exopeptidase activity assessed as inhibitory constant for enzyme-substrate-inhibitor complex using Abz-Gly-Ile-Val-Arg-Ala-Lys(Dnp)-OH as substrate in presence of pH 5 acetate buffer by fluorescence assay
[29] = biological target: T1, Cathepsin B; assay: Non-competitive inhibition of recombinant human cathepsin B exopeptidase activity assessed as inhibitory constant for enzyme-inhibitor complex using Abz-Gly-Ile-Val-Arg-Ala-Lys(Dnp)-OH as substrate in presence of pH 5 acetate buffer by fluorescence assay
[30] = biological target: T1, Cathepsin B; assay: Competitive inhibition of recombinant human cathepsin B endopeptidase activity assessed as inhibitory constant for enzyme-inhibitor complex using Z-Arg-Arg-AMC as substrate in presence of pH 6 phosphate buffer by fluorescence assay
[31] = biological target: T1, Cathepsin B; assay: Inhibition of recombinant human cathepsin B endopeptidase activity assessed as inhibitory constant for enzyme-substrate-inhibitor complex using Z-Arg-Arg-AMC as substrate in presence of pH 6 phosphate buffer by fluorescence assay
[32] = biological target: T1, Cathepsin B; assay: Inhibition of recombinant human cathepsin B endopeptidase activity assessed as inhibitory constant for enzyme-inhibitor complex using Z-Arg-Arg-AMC as substrate in presence of pH 4.5 acetate buffer by fluorescence assay; summary of the method: as §2
[33] = biological target: T1, Cathepsin B; assay: Inhibition of recombinant human cathepsin B exopeptidase activity assessed as residual activity at 50 uM using Abz-Gly-Ile-Val-Arg-Ala-Lys(Dnp)-OH as substrate in presence of pH 5 acetate buffer by fluorescence assay relative to control
[34] = biological target: T1, Cathepsin B; assay: Inhibition of recombinant human cathepsin B endopeptidase activity assessed as residual activity at 50 uM using Z-Arg-Arg-AMC as substrate in presence of pH 6 phosphate buffer by fluorescence assay relative to control

T3 sequence (P07711 whole entry): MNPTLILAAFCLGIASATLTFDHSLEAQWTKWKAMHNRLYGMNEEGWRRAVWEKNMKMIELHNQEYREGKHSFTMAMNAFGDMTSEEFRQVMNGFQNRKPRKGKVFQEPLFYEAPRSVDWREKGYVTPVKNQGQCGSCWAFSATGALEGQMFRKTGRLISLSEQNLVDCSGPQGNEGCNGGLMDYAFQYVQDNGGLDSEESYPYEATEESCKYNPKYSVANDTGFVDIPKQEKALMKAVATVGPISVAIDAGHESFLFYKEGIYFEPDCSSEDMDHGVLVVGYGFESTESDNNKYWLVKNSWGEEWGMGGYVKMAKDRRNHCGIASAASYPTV

Row | Structure (SMILES) | inhibition [1] | Activity [2] | Activity [3] | Ki [4] [µM] | Ki [5] [µM] | Ki ([6]; read-out: Ki) [µM] | Ki [7] [µM] | inhibition [8] | Activity [9] [%] | Ki [15] [µM] | Ki [16] [µM] | also measured
1 | N#CCN(Cc1ccccc1)C(=O)c1ccc2c([N+](=O)[O-])cc([N+](=O)[O-])c(O)c2n1 | inactive | Non-Toxic | Non-Toxic | 154 | 35 | 163 | 9 | Active |  |  |  | 
2 | N#CCNC(=O)c1cc([N+](=O)[O-])c2cccnc2c1O | 60% | Non-Toxic | Non-Toxic | 128 | 30 | 206 | 67 | Active | 20 |  |  | Ki [10]: 462 µM; Ki [11]: 155 µM; Ki [12]: 155 µM
3 | O=C(NCC1CCN(c2nc3ccccc3o2)CC1)c1cc([N+](=O)[O-])c2cccnc2c1O |  | Non-Toxic | Non-Toxic |  |  | 237 | 8 |  |  | 13 | 5 | Ki [13]: 108 µM; inhibition [14]: 35%; Ki [17]: 8.2 µM; inhibition [18]: 45%; growth inhibition (GI) [19]: Active; Activity [20]: 50%
4 | Cc1ccc2c([N+](=O)[O-])ccc(O)c2n1 |  | Non-Toxic | Non-Toxic | 469 | 77 | 153 |  |  |  |  | 122 | Activity [21]: inactive; Ki [22]: 89 µM; Ki [23]: 99 µM; Ki [24]: 89 µM; inhibition [25]: 80%; Ki [26]: 181 µM; inhibition [27]: Active
5 | N#CCNC(=O)c1ccc([N+](=O)[O-])c2cccnc12 |  |  |  |  |  | 294 |  |  |  |  |  | Ki [28]: 190 µM; Ki [29]: 190 µM; Ki [30]: 240 µM
6 | N#CC1(NC(=O)c2cc([N+](=O)[O-])c3cccnc3c2O)CC1 | 15% | Non-Toxic | Non-Toxic |  |  |  | 124 | Active | 70 |  | 195 | Ki [28]: 185 µM; Ki [22]: 329 µM; Ki [29]: 185 µM; Ki [6]: Not Active; Ki [24]: 329 µM
7 | CC(=O)c1ccc(-c2occc2-c2ccc([N+](=O)[O-])c3cccnc23)cc1 |  |  |  |  |  |  | 46 |  |  | 11 |  | Ki [31]: Not Active; Ki [32]: Not Active
8 | O=[N+]([O-])c1ccc(O)c2ncccc12 |  |  |  |  |  |  |  |  |  |  |  | Activity [33]: 24.7%; Activity [34]: 21.9%
9 | CC(=O)c1ccc(-c2cc(-c3ccc([N+](=O)[O-])c4cccnc34)c(-c3ccc(C(C)=O)cc3)o2)cc1 |  |  |  |  |  |  | 39 |  |  | 13 |  | Ki [31]: Not Active; Ki [32]: Not Active
10 | CCCNC(=O)[C@H]1O[C@@H]1C(=O)N[C@H](C(=O)N1CCC[C@H]1C(=O)O)[C@@H](C)CC | inactive |  |  |  |  |  |  |  | 40 |  |  | 
